The record followed here is ChEMBL document CHEMBL1157673, “Synthesis and in vitro evaluation of fluorinated diphenyloxide derivatives and sulfur analogs as serotonin transporter ligands” (Bioorg Med Chem, 2010).

Experiment [1] deals with Sodium-dependent serotonin transporter (Homo sapiens, UniProt P31645). The experiment can be described thus: Displacement of [3H]citalopram from human cloned SERT expressed in HEK293 cells. Type of experiment: cell-based. Put shortly:
(§1)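 Each compound was first tested at 100 nM against tritiated radioligand binding. A Ki was determined only where that concentration inhibited at least 50% of specific binding (IC50 <100 nM).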
(In general: Loss of bound radioactivity is the signal in a displacement assay; it reports binding, not function.)

For experiment [2], the target named is Sodium-dependent noradrenaline transporter (Homo sapiens, UniProt P23975). The experiment in a line: Displacement of [3H]nisoxetine from human cloned NET expressed in HEK293 cells. The class given is cell-based. A digest of the protocol:
as §1

In experiment [3] the target is T1, Sodium-dependent dopamine transporter (Homo sapiens, UniProt Q01959). The experiment can be described thus: Displacement of [3H]WIN-35428 from human cloned DAT expressed in HEK293 cells. Type of experiment: cell-based. Particulars: in the assay text read “[3H]GBR12935” for “[3H]WIN-35428”. A digest of the protocol:
as §1

For experiment [4], the target named is T1, Sodium-dependent dopamine transporter. The experiment can be described thus: Displacement of [3H]GBR12935 from human cloned DAT expressed in HEK293 cells.

Sodium-dependent noradrenaline transporter, sequence (P23975 whole entry): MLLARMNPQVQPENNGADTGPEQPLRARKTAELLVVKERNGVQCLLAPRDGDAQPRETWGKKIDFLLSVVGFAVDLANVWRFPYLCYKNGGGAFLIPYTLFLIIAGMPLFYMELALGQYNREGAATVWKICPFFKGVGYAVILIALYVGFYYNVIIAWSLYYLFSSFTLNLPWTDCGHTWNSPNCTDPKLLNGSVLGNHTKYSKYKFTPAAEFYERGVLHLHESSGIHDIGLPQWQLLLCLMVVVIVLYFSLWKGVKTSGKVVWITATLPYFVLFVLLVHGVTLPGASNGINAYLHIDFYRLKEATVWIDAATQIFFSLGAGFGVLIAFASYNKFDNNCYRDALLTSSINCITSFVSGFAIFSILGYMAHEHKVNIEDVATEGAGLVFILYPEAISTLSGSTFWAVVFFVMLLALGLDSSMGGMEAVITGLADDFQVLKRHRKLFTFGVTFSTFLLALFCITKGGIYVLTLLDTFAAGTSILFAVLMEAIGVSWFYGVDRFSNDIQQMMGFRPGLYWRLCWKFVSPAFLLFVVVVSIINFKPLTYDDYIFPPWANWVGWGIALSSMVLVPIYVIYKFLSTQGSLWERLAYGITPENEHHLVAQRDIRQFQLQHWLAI
Sodium-dependent serotonin transporter, sequence (P31645 whole entry): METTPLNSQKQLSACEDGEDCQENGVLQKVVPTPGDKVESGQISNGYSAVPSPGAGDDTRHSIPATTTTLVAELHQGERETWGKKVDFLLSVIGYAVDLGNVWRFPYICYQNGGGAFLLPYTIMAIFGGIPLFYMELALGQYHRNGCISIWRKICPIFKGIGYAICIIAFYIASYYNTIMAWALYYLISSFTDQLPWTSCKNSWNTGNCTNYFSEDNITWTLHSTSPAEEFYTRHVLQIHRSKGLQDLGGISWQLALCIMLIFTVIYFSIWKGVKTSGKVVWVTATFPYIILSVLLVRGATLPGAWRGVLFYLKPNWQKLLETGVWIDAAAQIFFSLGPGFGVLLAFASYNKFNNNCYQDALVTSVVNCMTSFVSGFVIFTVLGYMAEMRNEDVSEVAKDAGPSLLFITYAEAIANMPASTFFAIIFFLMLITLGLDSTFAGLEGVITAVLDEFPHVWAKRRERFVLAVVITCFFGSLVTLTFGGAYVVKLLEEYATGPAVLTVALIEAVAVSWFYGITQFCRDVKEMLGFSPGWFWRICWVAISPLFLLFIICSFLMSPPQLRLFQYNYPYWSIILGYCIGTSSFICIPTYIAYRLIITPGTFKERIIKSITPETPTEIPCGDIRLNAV
T1 sequence (Q01959 whole entry): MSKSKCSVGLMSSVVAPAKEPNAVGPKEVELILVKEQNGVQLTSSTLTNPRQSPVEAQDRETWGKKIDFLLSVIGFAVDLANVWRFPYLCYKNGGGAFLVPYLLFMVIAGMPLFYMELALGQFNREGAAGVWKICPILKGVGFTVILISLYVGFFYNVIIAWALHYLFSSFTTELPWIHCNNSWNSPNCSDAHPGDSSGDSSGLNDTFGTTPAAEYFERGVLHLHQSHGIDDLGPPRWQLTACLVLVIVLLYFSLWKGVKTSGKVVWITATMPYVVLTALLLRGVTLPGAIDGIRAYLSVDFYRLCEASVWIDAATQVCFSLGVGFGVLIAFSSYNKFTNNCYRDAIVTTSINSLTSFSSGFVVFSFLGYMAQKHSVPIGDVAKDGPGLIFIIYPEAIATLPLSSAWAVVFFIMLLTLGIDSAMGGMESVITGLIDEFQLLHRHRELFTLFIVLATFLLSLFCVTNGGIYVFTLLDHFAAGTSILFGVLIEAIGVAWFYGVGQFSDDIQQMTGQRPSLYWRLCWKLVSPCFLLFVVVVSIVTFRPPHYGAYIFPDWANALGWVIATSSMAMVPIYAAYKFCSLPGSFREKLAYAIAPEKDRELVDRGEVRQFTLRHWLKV

A word on the Ki: it is a measure of affinity in units of concentration, obtained from inhibition or displacement. Turning to `Cc1ccc(Oc2cc(OCCF)ccc2CN(C)C)c(N)c1`, the Ki in experiment [1] is 0.519 µM; in experiment [2], 8.85 µM; in experiment [3] it was 0.726 µM.

Consider `Cc1ccc(Oc2ccc(F)cc2CN(C)C)c(N)c1`, for which the Ki in experiment [1] was found to be 0.008 µM; in experiment [4], 0.503 µM; in experiment [2], 1.24 µM.

For the compound `Cc1ccc(Oc2ccc(OCCCF)cc2CN(C)C)c(N)c1`, the Ki turned out to be 0.007 µM in experiment [1], 0.632 µM in experiment [2] and 6.98 µM in experiment [3].

With `Cc1ccc(Oc2ccc(OCCCCF)cc2CN(C)C)c(N)c1`, the inhibition constant (Ki) in experiment [1] amounted to 0.012 µM; in experiment [4] it was 3.6 µM; in experiment [2], 0.406 µM.

Take `Cc1ccc(Oc2cc(OCCCF)ccc2CN(C)C)c(N)c1`: the Ki in experiment [1] is 0.445 µM; in experiment [2], > 0.5 µM; in experiment [3], > 1 µM.

Turning to `CN(C)Cc1ccccc1Oc1ccc(I)cc1N`, the affinity in experiment [1] corresponds to a Ki of 0.000171 µM.

Consider `Cc1ccc(Oc2cc(F)ccc2CN(C)C)c(N)c1`, for which the Ki was found to be 0.007 µM in experiment [1], 0.503 µM in experiment [2] and 0.96 µM in experiment [3].

For `Cc1ccc(Oc2ccc(OCCF)cc2CN(C)C)c(N)c1`, the Ki is 0.401 µM in experiment [1], 0.667 µM in experiment [2] and 4.19 µM in experiment [3].

`Cc1ccc(Sc2cc(F)ccc2CN(C)C)c(N)c1`: the results for the Ki in experiment [1], in experiment [2] and in experiment [3] were 0.013 µM, 1.2 µM and 1.22 µM, respectively.
